FN deposition inh = fibronectin deposition inhibition. AH1F fibroblasts, Alexa488-fibronectin deposition fluorescence, overnight. inhibition, % at 12.6 µM. actives 0.086% (n = 350,000). AID 743247;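 active = mean inhibition across replicates of 30% or more, regardless of how many single replicates reach that level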
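Measured by – fluorescence 485/525 nm · System – AH1F fibroblast monolayer, labelled fibronectin deposition · Amount – 10000 cells per well · Buffer or medium – serum-reduced DMEM (2% serum) · Doses – single dose, pinned · Also added – fluorescent fibronectin at 24 nM final · Schedule – 1 h cell attachment, overnight exposure to compound and label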
ERp5 block = blocks human ERp5 reductase activity on insulin. Q15084. ERp5 insulin aggregation, absorbance 650 nm, 90 min. inhibition, % at 9.99 µM. actives 0.05% (n = 350,000). AID 651711;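 active = mean replicate inhibition above about 25%, with every replicate also reaching it, limit read from the data, passing the limit was not always enough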
Target sequence (Q15084 whole entry, looked up): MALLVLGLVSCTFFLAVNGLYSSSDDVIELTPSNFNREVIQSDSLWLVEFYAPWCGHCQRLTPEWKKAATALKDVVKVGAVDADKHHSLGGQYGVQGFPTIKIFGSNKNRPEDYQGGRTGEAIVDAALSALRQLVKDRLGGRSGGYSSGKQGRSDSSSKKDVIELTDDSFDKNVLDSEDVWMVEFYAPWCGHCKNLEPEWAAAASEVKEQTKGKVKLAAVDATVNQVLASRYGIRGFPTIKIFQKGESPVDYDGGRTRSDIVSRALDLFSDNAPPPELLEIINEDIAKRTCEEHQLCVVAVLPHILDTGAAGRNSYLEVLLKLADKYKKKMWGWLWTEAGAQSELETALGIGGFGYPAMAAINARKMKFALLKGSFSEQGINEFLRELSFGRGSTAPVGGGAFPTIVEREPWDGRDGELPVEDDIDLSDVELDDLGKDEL
HIV Env fusion = inhibitors of HIV Env-mediated cell fusion; actives 1.1% (n = 360,000); HeLa-JRFL Env/CEM21 cell fusion, luciferase; inhibition, % at 12.3 µM; AID 651610;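 active = mean replicate inhibition score of at least 50 and every replicate individually at or above 50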
rRNA inh HTS = selective bacterial rRNA inhibition in E. coli; E. coli WT GFP vs humanized-ribosome RFP mutants, fluorescence, 24 h; active compounds read low; DMSO median 0, no signal -100; GFP signal change (wild-type ribosome), % (concentration not given with the values); actives 1.6% (n = 350,000); AID 720706;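 active = significant combined selectivity score with lowered wild-type GFP, culture density cut under 30%, mutant RFP and density less affected; inactive = any of these conditions unmet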
PDI inh = inhibitors of human protein disulfide isomerase. P07237. PDI insulin aggregation turbidity, A650, 90 min. inhibition, % at 10 µM. actives 0.052% (n = 350,000). AID 588391;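 active = mean inhibition across replicates of 30% or more, whatever share of single replicates reach that level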
PvdQ inh = blocks Pseudomonas aeruginosa PvdQ acylase activity. AID 488965. purified PvdQ acylase, fluorescence plate reader. actives 0.063% (n = 340,000). inhibition, % at 10 µM; in the data active = inhibition above about 30%, passing the limit was not always enough
Hits are given with their value; 0 = inactive; - = no result given; ! = not active in a repeat; [ ] = dose if it differs, or a comment. Shown are actives, neighbours in structure and some others; about 2.2% of the full set was active somewhere.

SMILES	FN deposition inh	ERp5 block	HIV Env fusion	rRNA inh HTS	PDI inh	PvdQ inh
OCCCNc1cc(-c2ccnc(Nc3cccc(Cl)c3)n2)ccn1	0	0	0	-20	0	0
NS(=O)(=O)c1cccc(NC(=O)CSc2nc3ccc(Cl)cc3[nH]2)c1	0	0	0	-37	0	0
COc1ccc(CN(C)C[C@@H]2OCCCC[C@H](C)Oc3ccc(NS(=O)(=O)c4ccc(F)cc4)cc3C(=O)N([C@H](C)CO)C[C@@H]2C)cc1	0	0	0	0	-	-
COc1ccc(-c2csc3ncn(-c4ccccc4OC)c(=O)c23)cc1OC	0	0	0	-26.1	0	0
CCCC(=O)Nc1ccc2c(c1)C(=O)N(C)C[C@@H](OC)[C@@H](C)CN(C(=O)CN(C)C)[C@H](C)CO2	0	0	-	0	-	-
CC1(Cc2ccc(Cl)c(Cl)c2)C(=O)Nc2ccc(S(=O)(=O)NC3CCCCC3)cc21 (configuration not stated)	0	0	57	-	0	-
CCOC(=O)[C@@H]1[C@H]2COc3ccc(Br)cc3[C@@H]2N2C(=O)N(c3cccc(F)c3)C(=O)[C@@]12C	0	0	75.2	0	0	0
COc1ccc(-c2cn[nH]c2-c2ccc(OC)cc2O)cc1	0	0	58	0	0	0
Cc1ccc(NC(=O)CN(C)C(=O)Cc2coc3cc(C)c(C)cc23)cc1	-	0	0	-23.3	0	0
Cn1c(SCC(=O)Nc2ccccc2-c2ccccc2)nnc1-c1ccco1	-	0	-	-23.8	0	0
CC[C@@]1(C(=O)OC)N[C@H](CN(C)S(=O)(=O)c2ccc(OC(F)(F)F)cc2)[C@@H]2C(=O)N(C)C(=O)[C@@H]21	0	0	0	0	0	0
CCOC(=O)N1CCN(S(=O)(=O)c2ccc(C(=O)NNc3nc4c(C)cc(C)cc4s3)cc2)CC1	0	0	0	-	-	-
O=C(Nc1ccc(Cl)c(C(F)(F)F)c1)c1ccncc1	0	0	0	0	0	0
COc1ccccc1-c1ccc2c(c1)O[C@H](CN(C)S(=O)(=O)c1ccc(C)cc1)[C@H](C)CN([C@@H](C)CO)S2(=O)=O	-	0	43[16.7 µM]	0	-	-
CC(Cl)=CCn1c(NCCc2ccccc2)nc2c1c(=O)n(C)c(=O)n2C	0	0	93.6	-	0	-
COCC#Cc1cnc2c(c1)C(=O)N([C@@H](C)CO)C[C@@H](C)[C@H](CN(C)Cc1ccc(-c3ccccc3)cc1)O2	-	-	0	0	-	-
COCc1cc(C)nc(OCC(=O)N/N=C/c2ccc(-c3cccc([N+](=O)[O-])c3)o2)c1C#N	0	-	0	-	-	-
COc1ccc(/C=C2/SC(=S)N(CCC(=O)O)C2=O)cc1	0	-	57.6	-	0	0
O=C(Nc1ccc(CN2CCS(=O)(=O)CC2)cc1)c1ccc(C(F)(F)F)cc1	0	0	76.0	-	0	0
Cc1ccccc1C(=O)Nc1ccc(C(=O)N/N=C/c2ccc(F)cc2)cc1	0	0	0	0	0	0
CCCNC(=O)N1CC2(CCN(C(=O)CN(C)C)CC2)c2c(n(C)c3cc(OC)ccc23)[C@@H]1CO	-	0	-	0	-	-
CCCNC(=O)Nc1ccc2c(c1)OC[C@H](C)N(S(C)(=O)=O)C[C@@H](C)[C@@H](OC)CN(C)C2=O	0	0	-	0	-	-
O=C(c1sccc1-c1ccccc1)N1CCN(S(=O)(=O)c2ccccc2F)CC1	0	0	65.8	0	0	0
Cc1cc(C)nc(/N=C(\N)Nc2ccc(CC(=O)OC(C)C)cc2)n1	0	0	68	0	0	0
COCC(=O)N(C)C[C@H]1Oc2cc(C3=CCCC3)ccc2S(=O)(=O)N([C@@H](C)CO)C[C@H]1C	-	0	0	0	-	-
SMILES	FN deposition inh	ERp5 block	HIV Env fusion	rRNA inh HTS	PDI inh	PvdQ inh
CC(=O)Oc1ccc2c(=O)c(Oc3ccccc3)c(C)oc2c1OC(C)=O	0	0	0	-17.4	0	0
CC(C)NC(=O)N(C)C[C@H]1OCCCC[C@H](C)Oc2ccc(NC(=O)c3ccccc3)cc2C(=O)N([C@H](C)CO)C[C@H]1C	-	0	0	0	-	-
C[C@@H]1CN([C@H](C)CO)C(=O)c2cccc(NS(=O)(=O)c3ccccc3)c2O[C@@H]1CN(C)Cc1ccc(Cl)c(Cl)c1	-	0	81[16.7 µM]	0	-	-
O=S(=O)(N[C@@H]1CC[C@H](CCn2cc(C3(O)CCCC3)nn2)O[C@H]1CO)c1ccccc1	-	0	0	0	-	-
COCc1cc(C)nc(OCC(=O)N/N=C/c2ccc(-c3cc([N+](=O)[O-])ccc3C)o2)c1C#N	0	-	64.0	-	0	0
Cc1cc(Cl)ccc1NC(=S)N1CCN(C(=O)c2ccco2)CC1	0	0	0	-37.1	0	0
CCCNC(=O)C[C@H]1CC[C@H]2[C@@H](COC[C@H](O)CN2C(=O)Nc2ccccc2OC)O1	0	0	-	0	-	-
COc1ccc2c3c(n(C)c2c1)[C@@H](CO)N(Cc1ccc2c(c1)OCO2)CC31CCN(C(C)=O)CC1	-	0	-	0	-	-
CCOc1ccccc1N/C(=C(/C(Cl)=C(Cl)Cl)[N+](=O)[O-])n1cncn1	-	0	-	-25	0	0
Cc1noc(C)c1NC(=O)Nc1ccc2c(c1)C(=O)N([C@H](C)CO)C[C@H](C)[C@H](CN(C)C(=O)c1ccccc1)OCCCC[C@@H](C)O2	-	0	0	0	-	-
O=C(Nc1cc([N+](=O)[O-])ccc1N1CCCC1)c1ccccc1	0	0	0	-26	0	0
COc1ccc(S(=O)(=O)Nc2ccc3c(c2)C(=O)N([C@H](C)CO)C[C@@H](C)[C@H](CN(C)S(=O)(=O)c2ccc(OC)cc2)OCCCC[C@H](C)O3)cc1	0	-	0	0	-	-
Cc1ccc(NC2=C(C(=O)c3ccccc3)N(C)S(=O)(=O)c3ccccc32)cc1	0	-	0	-	0	0
CCOC(=O)[C@@H](C)N(C(=O)OC(C)(C)C)S(=O)(=O)N(Cc1ccccc1)[C@H](C(=O)OC)C(C)C	0	0	84.8	0	0	0
CCOC(=O)Cc1csc(NC(=O)c2ccc(NC(C)=O)cc2)n1	-	-	-	-	0	0
Clc1ccccc1N1CCN(Cc2ccc(Br)o2)CC1	0	0	0	-35	0	0
C[C@H]1CN([C@@H](C)CO)C(=O)Cc2cc(NS(=O)(=O)c3ccccc3)ccc2O[C@@H]1CN(C)Cc1ccc(Cl)c(Cl)c1	-	0	58[16.7 µM]	0	-	-
Cc1ccc(Cl)cc1N1CCN(C(c2cccnc2)c2nnnn2C2CCCCC2)CC1 (configuration not stated)	-	-	-	-	0	0
Cc1ccc(C(=O)Nc2ccccc2C(=O)O)cc1S(=O)(=O)NCc1ccccc1	0	0	0	0	0	0
O=C(O)c1ccc(COc2ccc3ccccc3c2)o1	0	0	0	-17.1	0	0
CCOC(=O)c1sc2nc(NC(=O)C(C)(C)C)sc2c1C	0	0	0	-20	0	0
CCCn1c(CN(C)Cc2ccccc2)nc2c1c(=O)n(C)c(=O)n2C	0	-	0	-	0	0
Cc1ccc(-c2cc(C(=O)N/N=C/c3ccc(F)cc3)n[nH]2)o1	0	0	0	-24.1	0	0

Source: PubChem
